From ChEMBL document CHEMBL2203008, “Photoaffinity labeling of Ras converting enzyme using peptide substrates that incorporate benzoylphenylalanine (Bpa) residues: improved labeling and structural implications” (Bioorg Med Chem, 2011)
Each block holds one molecule with its values, some of them ahead of it. Activity calls are given as the source filed them. The rule behind the calls is not given here. Starred links: 1 amine or outer side, 2 acyl side, 3 side chain; linkers in the order of their positions; H or OH if unused. Non-standard residues stand in square brackets, D forms with d. Residues, ends and D or L forms follow the SMILES beside them. *: point of attachment. X5 = O=C1N[C@H]2[C@H](CS[C@H]2CCCCC(=O)OCCOCCOCCN([C@@H](Cc2ccc(C(=O)c3ccccc3)cc2)C(=O)[*:2])[*:1])N1; X1 = NCCCC[C@@H](C(=O)[*:2])N(CCOCCOCCOC(=O)CCCC[C@@H]1SC[C@@H]2NC(=O)N[C@@H]21)[*:1]; Lys(Dde) = CC(NCCCC[C@H](N)C(=O)O)=C1C(=O)CC(C)(C)CC1=O; X4 = O=C1N[C@H]2[C@H](CS[C@H]2CCCCC(=O)OCCOCCOCCOCN*)N1; X2 = C/C(=C\C*)CC/C=C(\C)COCc1cccc(C(=O)c2ccccc2)c1; Bpa = N[C@@H](Cc1ccc(C(=O)c2ccccc2)cc1)C(=O)O; Dnp = O=[N+]([O-])c1ccc(*)c([N+](=O)[O-])c1; X3 = C/C(=C\C*)COCc1cccc(C(=O)c2ccccc2)c1; Farnesyl = CC(C)=CCC/C(C)=C/CC/C(C)=C/C*; Suc = O=C(CCC(=O)[*:2])[*:1]; 2Abz = Nc1ccccc1C(=O)O

Assays:
Saccharomyces cerevisiae [1] = test: Ratio of Vmax to Km for Rce1p in yeast membrane assessed as release of -K(Dnp)IM tripeptide measured per mg protein by fluorescence-based proteolytic assay; type: cell membranes
Method in brief: (§1)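 Enzyme was carbonate-washed membranes from S. cerevisiae overexpressing HA-tagged yeast Rce1p as the sole CAAX protease. Membranes were preincubated 10 min at 30 °C, then added to the Abz/Dnp fluorogenic farnesyl peptide: 10 concentrations, 0–45 or 0–50 μM final, 0.25 mg/mL membrane protein, Hepes/MgCl2 pH 7.5. Fluorescence (340/420 nm) was read every 30–60 s for 1 h at 30 °C. RFU were converted to product using a trypsin standard curve to give KM and Vmax. Runs were done in two or five replicates.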

Saccharomyces cerevisiae [2] = test: Activity of Rce1p in yeast membrane assessed as release of -K(Dnp)IM tripeptide measured per mg protein by fluorescence-based proteolytic assay; type: cell membranes; method in brief: as §1
Saccharomyces cerevisiae [3] = test: Competitive binding affinity to Rce1p active site in yeast membrane at 15 uM measured 30 mins post irradiation by Western blot analysis in presence of 100 uM Abz-KSKTKC(Fr)K(Dnp)IM; type: cell membranes
Method in brief: (§2)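 RCE1-HA membranes (0.25 μg/μL) were irradiated at 2537 Å with 15 μM probe for 30 min at 4 °C. The non-photoreactive farnesylated substrate was present at 50 or 100 μM, in Hepes/MgCl2 pH 7.5. Samples were taken through streptavidin pull-down, SDS-PAGE, anti-HA Western blot with ECL, and densitometry across four replicate experiments.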

Saccharomyces cerevisiae [4] = test: Competitive binding affinity to Rce1p active site in yeast membrane at 15 uM measured 30 mins post irradiation by Western blot analysis in presence of 50 uM Abz-KSKTKC(Fr)K(Dnp)IM; type: cell membranes; method in brief: as §2
Saccharomyces cerevisiae [5] = test: Binding affinity to rce1/ste24-deficient yeast cell membrane at 15 uM after 30 mins by Western blot analysis
Method in brief: (§3)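 Probe at 15 μM was irradiated at 2537 Å for 30 min at 4 °C in Hepes/MgCl2 pH 7.5, or left unirradiated. Membranes (0.25 μg/μL) came from RCE1-HA or Rce1p-lacking (rce1Δ ste24Δ) yeast strains. This was followed by streptavidin pull-down, SDS-PAGE and anti-HA Western blot with ECL detection.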

Saccharomyces cerevisiae [6] = test: Binding affinity to rce1/ste24-deficient yeast cell membrane at 15 uM measured 30 mins post irradiation by Western blot analysis; method in brief: as §3
Saccharomyces cerevisiae [7] = test: Binding affinity to Rce1p in yeast membrane at 15 uM measured 30 mins post irradiation by Western blot analysis; type: cell membranes; method in brief: as §3
Saccharomyces cerevisiae [8] = test: Binding affinity to Rce1p in yeast membrane at 15 uM after 30 mins by Western blot analysis; type: cell membranes; method in brief: as §3
Saccharomyces cerevisiae [9] = test: Binding affinity to Rce1p in yeast membrane at 15 uM measured 30 mins post irradiation by time-course experiment; type: cell membranes
Method in brief: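 Time course: RCE1-HA membranes (0.25 μg/μL) were irradiated at 2537 Å and 4 °C with 15 μM probe for 10–60 min, in 100 mM Hepes, 5 mM MgCl2, pH 7.5. Labelled protein was taken through streptavidin pull-down, SDS-PAGE and anti-HA Western blotting.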

Saccharomyces cerevisiae [10] = test: Activity of Rce1p in yeast membrane assessed as formation of Biotin-PEG3-KSK-Bpa-KC(Fr) at 20 uM after 4 hrs by RP-HPLC analysis; type: cell membranes
Method in brief: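 Probe diluted to 20 or 40 μM in 100 mM Hepes, 5 mM MgCl2, pH 7.5. Carbonate-washed yeast membranes containing Rce1p were added to 0.25 mg/mL total protein and incubated at 35 °C for about 4 h. Material was cleaned up on C18 reversed-phase cartridges and analysed by C18 RP-HPLC with diode-array detection at 220 and 349 nm. Product identity was checked by ESI-MS/MS.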

Saccharomyces cerevisiae [11] = test: Binding affinity to Rce1p in yeast membrane at 15 uM measured 20 mins post irradiation by pull-down-Western blot analysis; type: cell membranes
Method in brief: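 Biotinylated probes at 15 μM were mixed with membranes (0.25 μg/μL) from the RCE1-HA rce1Δ ste24Δ yeast strain in 100 mM Hepes, 5 mM MgCl2, pH 7.5. Samples were irradiated at 2537 Å for 20 min at 4 °C. Protein was precipitated and pulled down on streptavidin for 4 h at 4 °C, then separated by 12% SDS-PAGE. Detection was by anti-HA Western blot with ECL, followed by densitometry.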

SMILES: CC[C@H](C)[C@H](NC(=O)[C@H](CCCCNc1ccc([N+](=O)[O-])cc1[N+](=O)[O-])NC(=O)[C@H](CSC/C=C(\C)CC/C=C(\C)CCC=C(C)C)NC(=O)[C@H](CCCCN)NC(=O)[C@@H](NC(=O)[C@H](CCCCN)NC(=O)[C@H](CO)NC(=O)[C@H](CCCCN)NC(=O)c1ccccc1N)[C@@H](C)O)C(=O)N[C@@H](CCSC)C(=O)O (H-[2Abz]KSKTKC(Farnesyl)K(Dnp)IM-OH)
Vmax/Km (Saccharomyces cerevisiae [1]): 8.6 ×10⁻⁴ L/min
Km (Saccharomyces cerevisiae [2]): 6.4 µM
Vmax (Saccharomyces cerevisiae [2]): 5.6 nmol/min/mg

SMILES: CC[C@H](C)[C@H](NC(=O)[C@H](CCCCNc1ccc([N+](=O)[O-])cc1[N+](=O)[O-])NC(=O)[C@H](CSC/C=C(\C)COCc1cccc(C(=O)c2ccccc2)c1)NC(=O)[C@H](CCCCN)NC(=O)[C@@H](NC(=O)[C@H](CCCCN)NC(=O)[C@H](CO)NC(=O)[C@H](CCCCN)NC(=O)c1ccccc1N)[C@@H](C)O)C(=O)N[C@@H](CCSC)C(=O)O (H-[2Abz]KSKTKC(X3)K(Dnp)IM-OH)
Vmax/Km (Saccharomyces cerevisiae [1]): 4.8 ×10⁻⁵ L/min
Km (Saccharomyces cerevisiae [2]): 1.9 µM
Vmax (Saccharomyces cerevisiae [2]): 0.093 nmol/min/mg

SMILES: CC[C@H](C)[C@H](NC(=O)[C@@H](NC(=O)[C@H](CSC/C=C(\C)CC/C=C(\C)CCC=C(C)C)NC(=O)[C@H](CCCCN)NC(=O)[C@@H](NC(=O)[C@H](Cc1ccc(C(=O)c2ccccc2)cc1)NC(=O)[C@H](CO)NC(=O)[C@H](CCCCN)NCCOCCOCCOC(=O)CCCC[C@@H]1SC[C@@H]2NC(=O)N[C@@H]21)[C@@H](C)O)C(C)C)C(=O)N[C@@H](CCSC)C(=O)O (H-[X1]S[Bpa]TKC(Farnesyl)VIM-OH)
Activity (Saccharomyces cerevisiae [11]): Active

SMILES: CC[C@H](C)[C@H](NC(=O)[C@@H](NC(=O)[C@H](CSC/C=C(\C)CC/C=C(\C)CCC=C(C)C)NC(=O)[C@H](CCCCN)NC(=O)[C@@H](NC(=O)[C@H](CCCCN)NC(=O)[C@H](Cc1ccc(C(=O)c2ccccc2)cc1)NC(=O)[C@H](CCCCN)NCCOCCOCCOC(=O)CCCC[C@@H]1SC[C@@H]2NC(=O)N[C@@H]21)[C@@H](C)O)C(C)C)C(=O)N[C@@H](CCSC)C(=O)O (H-[X1][Bpa]KTKC(Farnesyl)VIM-OH)
Activity (Saccharomyces cerevisiae [11]): Active

SMILES: CC[C@H](C)[C@H](NC(=O)[C@@H](NC(=O)[C@H](CSC/C=C(\C)CC/C=C(\C)CCC=C(C)C)NC(=O)[C@H](CCCCN)NC(=O)[C@@H](NC(=O)[C@H](CCCCN)NC(=O)[C@H](CO)NC(=O)[C@H](Cc1ccc(C(=O)c2ccccc2)cc1)NCCOCCOCCOC(=O)CCCC[C@@H]1SC[C@@H]2NC(=O)N[C@@H]21)[C@@H](C)O)C(C)C)C(=O)N[C@@H](CCSC)C(=O)O (H-[X5]SKTKC(Farnesyl)VIM-OH)
Activity (Saccharomyces cerevisiae [11]): Active

Now from value to molecule:

Activity (Saccharomyces cerevisiae [3]): 7%
Activity (Saccharomyces cerevisiae [4]): 84%
Activity (Saccharomyces cerevisiae [5]): inactive
Activity (Saccharomyces cerevisiae [6]): inactive
Activity (Saccharomyces cerevisiae [7]): Active
Activity (Saccharomyces cerevisiae [8]): inactive
Activity (Saccharomyces cerevisiae [9]): Active
Activity (Saccharomyces cerevisiae [10]): Active
Activity (Saccharomyces cerevisiae [11]): Active
SMILES: CC[C@H](C)[C@H](NC(=O)[C@@H](NC(=O)[C@H](CSC/C=C(\C)CC/C=C(\C)CCC=C(C)C)NC(=O)[C@H](CCCCN)NC(=O)[C@H](Cc1ccc(C(=O)c2ccccc2)cc1)NC(=O)[C@H](CCCCN)NC(=O)[C@H](CO)NC(=O)[C@H](CCCCN)NCCOCCOCCOC(=O)CCCC[C@@H]1SC[C@@H]2NC(=O)N[C@@H]21)C(C)C)C(=O)N[C@@H](CCSC)C(=O)O (H-[X1]SK[Bpa]KC(Farnesyl)VIM-OH)

Activity (Saccharomyces cerevisiae [11]): Active
SMILES: CC[C@H](C)[C@H](NC(=O)[C@H](CCCCNc1ccc([N+](=O)[O-])cc1[N+](=O)[O-])NC(=O)[C@H](CSC/C=C(\C)CC/C=C(\C)COCc1cccc(C(=O)c2ccccc2)c1)NC(=O)[C@H](CCCCN)NC(=O)[C@@H](NC(=O)[C@H](CCCCN)NC(=O)[C@H](CO)NC(=O)[C@H](CCCCN)NC(=O)[C@H](CCCCNC(C)=C1C(=O)CC(C)(C)CC1=O)NC(=O)CCC(=O)NCOCCOCCOCCOC(=O)CCCC[C@@H]1SC[C@@H]2NC(=O)N[C@@H]21)[C@@H](C)O)C(=O)N[C@@H](CCSC)C(=O)O ({X4-Suc}-[Lys(Dde)]KSKTKC(X2)K(Dnp)IM-OH)

Activity (Saccharomyces cerevisiae [11]): Active
SMILES: CC[C@H](C)[C@H](NC(=O)[C@H](CCCCNc1ccc([N+](=O)[O-])cc1[N+](=O)[O-])NC(=O)[C@H](CSC/C=C(\C)COCc1cccc(C(=O)c2ccccc2)c1)NC(=O)[C@H](CCCCN)NC(=O)[C@@H](NC(=O)[C@H](CCCCN)NC(=O)[C@H](CO)NC(=O)[C@H](CCCCN)NC(=O)[C@H](CCCCNC(C)=C1C(=O)CC(C)(C)CC1=O)NC(=O)CCC(=O)NCOCCOCCOCCOC(=O)CCCC[C@@H]1SC[C@@H]2NC(=O)N[C@@H]21)[C@@H](C)O)C(=O)N[C@@H](CCSC)C(=O)O ({X4-Suc}-[Lys(Dde)]KSKTKC(X3)K(Dnp)IM-OH)
